From ChEMBL document CHEMBL1152865, “Synthesis and antimycobacterial activities of novel 6-nitroquinolone-3-carboxylic acids” (Eur J Med Chem, 2009)
Converted amounts (≈) assume the structure as drawn.

Key:
[1] = test system: Mycobacterium tuberculosis; experiment: Antibacterial activity against Mycobacterium tuberculosis H37Rv by agar dilution method; assay type: functional
Procedure, shortened: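 Agar dilution in Middlebrook 7H11 agar supplemented with OADC, following an approach similar to NCCLS guidance. MIC determined in duplicate.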

[2] = Inhibition of Mycobacterium smegmatis DNA gyrase assessed as inhibition of relaxed circular pUC18 supercoiling activity by agarose gel electrophoresis; set-up: species or system Mycolicibacterium smegmatis
Procedure, shortened: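 Gyrase purified from M. smegmatis, pre-incubated with compound in DMSO. Then 400 ng relaxed pUC18 added in 35 mM Tris-HCl pH 7.5, 5 mM MgCl2, 25 mM potassium glutamate, 2 mM spermidine, 2 mM ATP, BSA, yeast tRNA and 5% glycerol. Incubated 30 min at 37 °C; read-out by agarose gel electrophoresis. Ciprofloxacin and 5% DMSO reactions run as controls.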

[3] = Cytotoxicity against african green monkey Vero cells after 72 hrs by MTT assay; assay type: cell-based; settings: chlorocebus sabaeus
Procedure, shortened: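 Cells exposed to compound for 72 h; viability from cellular MTT conversion to formazan; CC50 derived.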

[4] = test system: Mycolicibacterium smegmatis; experiment: Antibacterial activity against Mycobacterium smegmatis ATCC 14468 by agar dilution method; assay type: functional
Procedure, shortened: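 Agar dilution on Middlebrook 7H11 agar with OADC supplement, following an NCCLS-type procedure; MIC read in duplicate.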

## O=C(O)c1cn(C2CC2)c2cc(N3CCC(O)(c4ccc(Cl)cc4)CC3)c([N+](=O)[O-])cc2c1=O
[1]
  MIC: 0.81 µM (≈ 0.392 µg/mL)
[2]
  IC50: 5 µg/mL (≈ 10.3 µM)
[3]
  CC50 at 72 h: 129 µM
[4]
  MIC: 3.22 µM (≈ 1.56 µg/mL)

## O=C(O)c1cn2c(n1)CN(c1cc3c(cc1[N+](=O)[O-])c(=O)c(C(=O)O)cn3-c1ccc(F)cc1)CC2
[1]
  MIC: 12.7 µM (≈ 6.25 µg/mL)
[4]
  MIC: 50.7 µM (≈ 25 µg/mL)

## CC(C)(C)NC(=O)C1c2ccccc2CCN1c1cc2c(cc1[N+](=O)[O-])c(=O)c(C(=O)O)cn2C1CC1 (configuration not stated)
[1]
  MIC: 1.55 µM (≈ 0.782 µg/mL)
[2]
  IC50: 30 µg/mL (≈ 59.5 µM)
[4]
  MIC: 3.09 µM (≈ 1.56 µg/mL)

## CCN(CC)C(=O)C1CCCN(c2cc3c(cc2[N+](=O)[O-])c(=O)c(C(=O)O)cn3-c2ccc(F)cc2)C1 (configuration not stated)
[1]
  MIC: 6.13 µM (≈ 3.13 µg/mL)
[4]
  MIC: 24.5 µM (≈ 12.5 µg/mL)

## CC1CN(c2cc3c(cc2[N+](=O)[O-])c(=O)c(C(=O)O)cn3C2CC2)CC(C)O1 (configuration not stated)
[1]
  MIC: 2.01 µM (≈ 0.779 µg/mL)
[4]
  MIC: 8.08 µM (≈ 3.13 µg/mL)

## CN1CCN(c2cc3c(cc2[N+](=O)[O-])c(=O)c(C(=O)O)cn3C(C)(C)C)CC1c1ccccc1 (configuration not stated)
[1]
  MIC: 16.1 µM (≈ 7.47 µg/mL)
[4]
  MIC: 64.4 µM (≈ 29.9 µg/mL)

## CC1CN(c2cc3c(cc2[N+](=O)[O-])c(=O)c(C(=O)O)cn3-c2ccc(F)cc2)CC(C)O1 (configuration not stated)
[1]
  MIC: 3.53 µM (≈ 1.56 µg/mL)
[2]
  IC50: 20 µg/mL (≈ 45.3 µM)
[3]
  CC50 at 72 h: 70.8 µM
[4]
  MIC: 14.2 µM (≈ 6.25 µg/mL)

## O=C(O)c1cn(-c2ccc(F)cc2)c2cc(N3CCSCC3)c([N+](=O)[O-])cc2c1=O
[1]
  MIC: 14.6 µM (≈ 6.25 µg/mL)
[4]
  MIC: 29.1 µM (≈ 12.5 µg/mL)

## Cc1onc(-c2c(F)cccc2F)c1C(=O)N1CCN(c2cc3c(cc2[N+](=O)[O-])c(=O)c(C(=O)O)cn3C(C)(C)C)CC1
[1]
  MIC: 2.62 µM (≈ 1.56 µg/mL)
[2]
  IC50: 30 µg/mL (≈ 50.4 µM)
[3]
  CC50 at 72 h: 105 µM
[4]
  MIC: 10.5 µM (≈ 6.25 µg/mL)

## CC(C)(C)n1cc(C(=O)O)c(=O)c2cc([N+](=O)[O-])c(N3CCC(O)(c4ccc(Cl)cc4)CC3)cc21
[1]
  MIC: 6.26 µM (≈ 3.13 µg/mL)
[4]
  MIC: 25 µM (≈ 12.5 µg/mL)

## O=C(O)c1cn(-c2ccc(F)cc2)c2cc(N3CCN(C(c4ccccc4)c4ccc(Cl)cc4)CC3)c([N+](=O)[O-])cc2c1=O (configuration not stated)
[1]
  MIC: 10.2 µM (≈ 6.25 µg/mL)
[4]
  MIC: 40.8 µM (≈ 25 µg/mL)

## O=C(O)c1cn(-c2ccc(F)cc2)c2cc(N3CCN(Cc4ccc5c(c4)OCO5)CC3)c([N+](=O)[O-])cc2c1=O
[1]
  MIC: 2.85 µM (≈ 1.56 µg/mL)
[4]
  MIC: 22.9 µM (≈ 12.5 µg/mL)

## COc1ccc(CC2C3=C(CCCC3)CCN2c2cc3c(cc2[N+](=O)[O-])c(=O)c(C(=O)O)cn3-c2ccc(F)cc2)cc1 (configuration not stated)
[1]
  MIC: 5.36 µM (≈ 3.13 µg/mL)
[4]
  MIC: 21.4 µM (≈ 12.5 µg/mL)

## O=C(O)c1cn(-c2ccc(F)cc2)c2cc(N3CCN(C(=O)C4COc5ccccc5O4)CC3)c([N+](=O)[O-])cc2c1=O (configuration not stated)
[1]
  MIC: 2.72 µM (≈ 1.56 µg/mL)
[2]
  IC50: 30 µg/mL (≈ 52.2 µM)
[3]
  CC50 at 72 h: 54.4 µM
[4]
  MIC: 10.9 µM (≈ 6.25 µg/mL)

## CC(C)(C)n1cc(C(=O)O)c(=O)c2cc([N+](=O)[O-])c(N3CCN(C(c4ccccc4)c4ccc(Cl)cc4)CC3)cc21 (configuration not stated)
[1]
  MIC: 5.44 µM (≈ 3.13 µg/mL)
[2]
  IC50: 30 µg/mL (≈ 52.2 µM)
[4]
  MIC: 10.9 µM (≈ 6.25 µg/mL)

## CCN(CC)C(=O)C1CCCN(c2cc3c(cc2[N+](=O)[O-])c(=O)c(C(=O)O)cn3C2CC2)C1 (configuration not stated)
[1]
  MIC: 3.42 µM (≈ 1.56 µg/mL)
[4]
  MIC: 6.86 µM (≈ 3.13 µg/mL)

## O=C(O)c1cn(-c2ccc(F)cc2)c2cc(N3CCN(C(=O)c4ccco4)CC3)c([N+](=O)[O-])cc2c1=O
[1]
  MIC: 6.18 µM (≈ 3.13 µg/mL)
[4]
  MIC: 24.7 µM (≈ 12.5 µg/mL)

## O=C(O)c1cn(C2CC2)c2cc(N3CCSCC3)c([N+](=O)[O-])cc2c1=O
[1]
  MIC: 4.17 µM (≈ 1.57 µg/mL)
[4]
  MIC: 33.3 µM (≈ 12.5 µg/mL)

## CC1CN(c2cc3c(cc2[N+](=O)[O-])c(=O)c(C(=O)O)cn3C(C)(C)C)CC(C)O1 (configuration not stated)
[1]
  MIC: 7.76 µM (≈ 3.13 µg/mL)
[4]
  MIC: 31 µM (≈ 12.5 µg/mL)

## CCN(CC)C(=O)C1CCCN(c2cc3c(cc2[N+](=O)[O-])c(=O)c(C(=O)O)cn3C(C)(C)C)C1 (configuration not stated)
[1]
  MIC: 6.62 µM (≈ 3.13 µg/mL)
[4]
  MIC: 26.4 µM (≈ 12.5 µg/mL)

## COc1ccc(CC2C3=C(CCCC3)CCN2c2cc3c(cc2[N+](=O)[O-])c(=O)c(C(=O)O)cn3C(C)(C)C)cc1 (configuration not stated)
[1]
  MIC: 5.74 µM (≈ 3.13 µg/mL)
[4]
  MIC: 22.9 µM (≈ 12.5 µg/mL)

## O=C(O)c1cn2c(n1)CN(c1cc3c(cc1[N+](=O)[O-])c(=O)c(C(=O)O)cn3C1CC1)CC2
[1]
  MIC: 1.78 µM (≈ 0.782 µg/mL)
[3]
  CC50 at 72 h: 142 µM
[4]
  MIC: 7.12 µM (≈ 3.13 µg/mL)

## CC(C)(C)n1cc(C(=O)O)c(=O)c2cc([N+](=O)[O-])c(N3CCC(N4CCCCC4)CC3)cc21
[1]
  MIC: 6.86 µM (≈ 3.13 µg/mL)
[4]
  MIC: 27.4 µM (≈ 12.5 µg/mL)
